# Measured values collected from several papers.
# Target: Mitogen-activated protein kinase kinase kinase 2 (MAP3K2, Homo sapiens, UniProt Q9Y2U5)
# Residues used in one study (Q9Y2U5 1-619): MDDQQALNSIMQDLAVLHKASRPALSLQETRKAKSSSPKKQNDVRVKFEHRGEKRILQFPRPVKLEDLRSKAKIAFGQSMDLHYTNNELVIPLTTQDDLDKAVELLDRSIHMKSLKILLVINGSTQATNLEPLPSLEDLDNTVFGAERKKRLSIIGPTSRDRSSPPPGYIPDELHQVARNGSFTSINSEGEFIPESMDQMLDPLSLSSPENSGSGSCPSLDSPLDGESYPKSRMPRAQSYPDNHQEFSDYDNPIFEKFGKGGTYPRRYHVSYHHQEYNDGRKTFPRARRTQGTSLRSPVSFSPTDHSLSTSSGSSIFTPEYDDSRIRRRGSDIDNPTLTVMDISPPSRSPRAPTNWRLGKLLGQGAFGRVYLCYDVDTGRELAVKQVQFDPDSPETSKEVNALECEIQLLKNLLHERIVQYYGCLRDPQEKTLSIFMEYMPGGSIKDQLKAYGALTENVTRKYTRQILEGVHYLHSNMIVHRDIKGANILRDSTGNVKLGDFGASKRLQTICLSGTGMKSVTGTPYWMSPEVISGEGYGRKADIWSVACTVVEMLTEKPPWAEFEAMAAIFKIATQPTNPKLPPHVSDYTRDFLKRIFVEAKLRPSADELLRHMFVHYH
SMILES,assay,setting,remaining binding
O=C(O)[C@@H]1[C@@H](Cn2nnc3ccccc3c2=O)CC[C@H]1C(=O)c1ccc(OCCC2CCOCC2)cc1,"cell-free assay, competition with immobilised ligand",1 µM,100%
O=C(NCCCN1CCOCC1)c1ccc(Nc2nccc(-c3cc4ccccc4s3)n2)cc1,"binding, competition with immobilised ligand",1 µM,24%
C[C@H]1CCN(c2nccc(-c3cnn4ncccc34)n2)C1,binding,1 µM,81%
C=CC(=O)N1CCC(C(=O)NCC(=O)N2CCN(c3nc(-c4cnc(N)nc4C(F)F)nc(N4CCOCC4)n3)CC2)CC1,"binding, competition with immobilised ligand",1 µM,69%
COc1ccnn2ncc(-c3ccnc(N(C)C)n3)c12,binding,1 µM,87%
c1cncc(-c2cccc(Nc3nccc(NC4CCCCC4)n3)c2)c1,"binding, competition with immobilised ligand",10 µM,48%
CN(C)CC#Cc1ccc(OCCCc2sc(N3CCc4cccc(C(=O)Nc5nc6ccccc6s5)c4C3)nc2C(=O)O)c(F)c1,"cell-free assay, competition with immobilised ligand",1 µM,75%
COc1cnc(Nc2cccc(S(N)(=O)=O)c2)nc1N1CCN(c2ccccc2)C(=O)C1,"binding, competition with immobilised ligand",1 µM,74%
F[C@@H]1CCN(c2nccc(-c3cnn4ncccc34)n2)C1,binding,1 µM,92%
O=S(=O)(NC1CCC(c2cc(F)ccc2F)(S(=O)(=O)c2ccc(Cl)cc2)CC1)C(F)(F)F (stereo not drawn),"cell-free assay, competition with immobilised ligand",1 µM,98%
N[C@H]1CCN(c2nccc(-c3cnn4ncccc34)n2)C1,binding,1 µM,100%
O=C(Nc1c[nH]nc1C(=O)NC1CCNCC1)c1cc(F)cc(F)c1,"binding, competition with immobilised ligand",1 µM,94%
O=C(c1ccc(Nc2ncc(Cl)c(-c3ccc(Cl)s3)n2)cc1)N1CCC(N2CCCC2)CC1,"binding, competition with immobilised ligand",1 µM,4.9%
FC(F)(F)Oc1cccc(-c2cnc3ccc(-c4ccncc4)nn23)c1,"cell-free assay, competition with immobilised ligand",5 µM,79%
O=C(Nc1ccc(Oc2ccc(F)cc2)cc1)N1CCc2ncccc2[C@H]1c1ccc(F)cc1,"cell-free assay, competition with immobilised ligand",1 µM,89%
COc1cnc(Nc2cccc(S(N)(=O)=O)c2)nc1N1CCN(c2ccccc2)CC1,"binding, competition with immobilised ligand",1 µM,68%
CCCCN(CCCC)C(=O)CN1C[C@@H](c2cc(OC)c3c(c2)OCO3)[C@H](C(=O)O)[C@H]1CC(C)(C)CCC,"cell-free assay, competition with immobilised ligand",1 µM,84.6%
CN(C)c1nccc(-c2cnc3ncccn23)n1,binding,1 µM,73%
O=C(c1ccc(Nc2ncc(Cl)c(-c3cc4ccccc4s3)n2)cc1)N1CCC(N2CCCC2)CC1,"binding, competition with immobilised ligand",1 µM,20%
CN(C)c1ncc(F)c(-c2cnn3ncccc23)n1,binding,1 µM,81%
C[C@@H]1CN(c2cc(-c3nn(C)c4ccc(OC5(C)CC5)cc34)ncn2)C[C@H](C)O1,"cell-free assay, competition with immobilised ligand",1 µM,83%
